What all share (assay type): functional
The subject of assay [1] is Stenotrophomonas maltophilia. Nature of the assay: Minimum protective concentration against beta-lactamase of Xanthomonas maltophilia GN 12873 (CXase-I). Put shortly: (§1)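 Minimum protective concentration taken as the lowest β-lactam concentration protecting a chromogenic indicator from β-lactamase hydrolysis within 1.0 h under standard conditions. Hydrolysis was read as a distinct red color. Compound stability without enzyme was checked at 37 °C in phosphate buffer, pH 6.5.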

Assay [2] has as its system Stenotrophomonas maltophilia. Nature of the assay: Minimum protective concentration against beta-lactamase of Xanthomonas maltophilia GN 12873 (CXase-II). The essentials: as §1
Assay [3] in a line: In vitro antimicrobial activity against Xanthomonas maltophilia GN 12873 was determined. As to conditions: Stenotrophomonas maltophilia. The essentials:
(§2)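 MIC by agar dilution: organisms applied onto antibiotic-containing agar plates with a Steers-type replicator. MIC taken as the lowest concentration preventing visible growth, averaged from duplicate determinations (± standard error).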

Assay [4] concerns Staphylococcus aureus. Nature of the assay: In vitro antimicrobial activity against Staphylococcus aureus 95 (methicillin-resistant strain) was determined. Put shortly: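 Agar dilution MIC: organisms were deposited onto medicated agar plates with a Steers-type replicator. MIC was read as the lowest antibiotic concentration preventing visible growth. Values are averages of duplicate determinations with standard error.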

In assay [5] the test system is Staphylococcus aureus. Nature of the assay: Minimum protective concentration against beta-lactamase of Staphylococcus aureus 95. Put shortly: as §1
Assay [6] relates to Pseudomonas aeruginosa. Nature of the assay: Minimum protective concentration against beta-lactamase of Pseudomonas aeruginosa 18S-H. The essentials:
as §1

For a further assay, the system named is Escherichia coli. Nature of the assay: In vitro antimicrobial activity against Escherichia coli ATCC 39188 was determined. The essentials: as §2
The nature of assay [7]: In vitro antimicrobial activity against Xanthomonas maltophilia GN 12873 in combination (1:1 w/w) with imipenem. The note with it: Stenotrophomonas maltophilia. Put shortly: as §2
The next assay has as its system Klebsiella pneumoniae. Nature of the assay: In vitro antimicrobial activity against Klebsiella pneumoniae NCTC 418 was determined. The essentials:
as §2

Assay [8] concerns Pseudomonas aeruginosa. Nature of the assay: In vitro antimicrobial activity against Pseudomonas aeruginosa 1101-75 was determined. The essentials:
as §2

The test system of assay [9] is Staphylococcus aureus. Nature of the assay: In vitro antimicrobial activity against Staphylococcus aureus FDA 209P was determined. Put shortly: as §2
For assay [10], the system named is Pseudomonas aeruginosa. Nature of the assay: In vitro antimicrobial activity against Pseudomonas aeruginosa 18S-H was determined. The essentials:
as §2

Broadly, the MIC is the lowest concentration found to suppress growth.

Each structure is given as a SMILES string. ≈ marks a conversion by molar mass, not a printed value.

For `O=C(Cc1ccccc1)N[C@@H]1C(=O)N2C(C(=O)O)=CC[C@H]12` (racemic), the MPC came to 30 µg/mL in assay [1], 33.6 µg/mL in assay [2], 3.45 µg/mL with Staphylococcus aureus [5] and 4.21 µg/mL in the assay with Pseudomonas aeruginosa [6]. Further, the minimum inhibitory concentration (MIC) amounted to 10.3 µg/mL (≈ 35.9 µM) in assay [3]; 30.7 µg/mL (≈ 107 µM) against Staphylococcus aureus [4]; 0.98 µg/mL (≈ 3.42 µM) in the assay on Escherichia coli; 2.15 µg/mL in [7]; 1.92 µg/mL (≈ 6.71 µM) against Klebsiella pneumoniae; 8.91 µg/mL (≈ 31.1 µM) with Pseudomonas aeruginosa [8]. The MIC in the assay on Staphylococcus aureus [9] was 0.12 µg/mL (≈ 0.419 µM); with Pseudomonas aeruginosa [10] it was 31.6 µg/mL (≈ 110 µM).

Regarding `COC(=O)CC1=C(C(=O)O)N2C(=O)[C@@H](NC(=O)Cc3ccccc3)[C@H]2C1` (racemic), the MPC came out at 30.4 µg/mL in [1], 35 µg/mL in [2], 6.87 µg/mL in the assay with Staphylococcus aureus [5] and 8.74 µg/mL in the assay on Pseudomonas aeruginosa [6]. Moreover, the MIC in [3] amounted to 5.97 µg/mL (≈ 16.7 µM); with Staphylococcus aureus [4], 18.5 µg/mL (≈ 51.7 µM); in the assay with Escherichia coli, 0.67 µg/mL (≈ 1.87 µM); in [7], 0.98 µg/mL; in the assay with Klebsiella pneumoniae, 0.77 µg/mL (≈ 2.15 µM); in the assay with Pseudomonas aeruginosa [8], 1.8 µg/mL (≈ 5.02 µM). Besides, the MIC with Staphylococcus aureus [9] is 0.04 µg/mL (≈ 0.112 µM); in the assay on Pseudomonas aeruginosa [10], 21.3 µg/mL (≈ 59.4 µM).

Turning to `O=C(Cc1ccccc1)N[C@@H]1C(=O)N2C(C(=O)O)=C(CCO)C[C@H]12` (racemic), the MPC was 36.7 µg/mL in [1], 42.1 µg/mL in assay [2], 7.18 µg/mL with Staphylococcus aureus [5] and 6.98 µg/mL in the assay on Pseudomonas aeruginosa [6]. In addition, the MIC in assay [3] turned out to be 6.73 µg/mL (≈ 20.4 µM); against Staphylococcus aureus [4] it was 19.2 µg/mL (≈ 58.2 µM); with Escherichia coli, 0.75 µg/mL (≈ 2.27 µM); in assay [7] it was 0.77 µg/mL; against Klebsiella pneumoniae, 0.88 µg/mL (≈ 2.66 µM); in the assay on Pseudomonas aeruginosa [8] it was 3.51 µg/mL (≈ 10.6 µM). In addition, the MIC against Staphylococcus aureus [9] was 0.07 µg/mL (≈ 0.212 µM); against Pseudomonas aeruginosa [10] it was 22.6 µg/mL (≈ 68.5 µM).

With `CC(=O)OCCC1=C(C(=O)O)N2C(=O)[C@@H](NC(=O)Cc3ccccc3)[C@H]2C1` (racemic), the MPC in [1] worked out at 27.5 µg/mL; in [2] it was 47.8 µg/mL; in the assay on Staphylococcus aureus [5] it was 6.12 µg/mL; with Pseudomonas aeruginosa [6] it was 5.87 µg/mL. In addition, the MIC in [3] came to 4.12 µg/mL (≈ 11.1 µM); with Staphylococcus aureus [4] it was 14.9 µg/mL (≈ 40.1 µM); against Escherichia coli it was 0.69 µg/mL (≈ 1.85 µM); in assay [7], 0.39 µg/mL; with Klebsiella pneumoniae, 1.08 µg/mL (≈ 2.9 µM); in the assay on Pseudomonas aeruginosa [8] it was 2.87 µg/mL (≈ 7.71 µM). For the same compound, the MIC in the assay on Staphylococcus aureus [9] is 0.05 µg/mL (≈ 0.134 µM); with Pseudomonas aeruginosa [10] it was 17.2 µg/mL (≈ 46.2 µM).

Take `O=C(Cc1ccccc1)N[C@@H]1C(=O)N2C(C(=O)O)=C(C(=O)O)C[C@H]12` (racemic): the MPC in assay [1] is 25.5 µg/mL; in assay [2] it was 29.4 µg/mL; in the assay with Staphylococcus aureus [5] it was 2.2 µg/mL; in the assay with Pseudomonas aeruginosa [6], 2.38 µg/mL. In addition, the minimum inhibitory concentration (MIC) in assay [3] worked out at 9.61 µg/mL (≈ 29.1 µM); with Staphylococcus aureus [4] it was 13.9 µg/mL (≈ 42 µM); with Escherichia coli it was 0.48 µg/mL (≈ 1.45 µM); in assay [7], 1.58 µg/mL; in the assay on Klebsiella pneumoniae, 0.56 µg/mL (≈ 1.7 µM); in the assay on Pseudomonas aeruginosa [8] it was 5.63 µg/mL (≈ 17 µM). Besides, the MIC in the assay on Staphylococcus aureus [9] stood at 0.03 µg/mL (≈ 0.0908 µM); in the assay on Pseudomonas aeruginosa [10], 28.2 µg/mL (≈ 85.3 µM).

In the case of `COC(=O)C1=C(C(=O)O)N2C(=O)[C@@H](NC(=O)Cc3ccccc3)[C@H]2C1` (racemic), the MPC in assay [1] is 14.6 µg/mL; in assay [2], 16.7 µg/mL; in the assay with Staphylococcus aureus [5] it was 0.98 µg/mL; in the assay on Pseudomonas aeruginosa [6], 1.02 µg/mL. Further, the MIC in assay [3] is 12.1 µg/mL (≈ 35.2 µM); in the assay with Staphylococcus aureus [4], 8.3 µg/mL (≈ 24.1 µM); against Escherichia coli, 0.2 µg/mL (≈ 0.581 µM); in [7] it was 2.01 µg/mL; against Klebsiella pneumoniae it was 0.15 µg/mL (≈ 0.436 µM); with Pseudomonas aeruginosa [8] it was 0.89 µg/mL (≈ 2.58 µM). The MIC was 0.01 µg/mL (≈ 0.029 µM) against Staphylococcus aureus [9] and 12.1 µg/mL (≈ 35.1 µM) in the assay on Pseudomonas aeruginosa [10].

`C[C@@H](O)[C@H]1C(=O)N2C(C(=O)O)=C(SCCNC=N)C[C@H]12.O` [IMIPENEM]: the MPC was determined as 46.8 µg/mL in assay [1], 0.87 µg/mL in assay [2], 30.12 µg/mL in the assay on Staphylococcus aureus [5] and 35.61 µg/mL in the assay with Pseudomonas aeruginosa [6]. In addition, the MIC was greater than 128 µg/mL in assay [3]; 15.7 µg/mL against Staphylococcus aureus [4]; 0.35 µg/mL in the assay on Escherichia coli; 0.4 µg/mL against Klebsiella pneumoniae; 4.71 µg/mL against Pseudomonas aeruginosa [8]; 0.02 µg/mL in the assay with Staphylococcus aureus [9]. The compound also yielded an MIC in the assay on Pseudomonas aeruginosa [10] of 35.6 µg/mL.

As to `CC1(C)S[C@@H]2[C@H](NC(=O)Cc3ccccc3)C(=O)N2[C@H]1C(=O)O` [PENICILLIN G], the MPC amounted to 23.6 µg/mL in assay [1], 28.8 µg/mL in assay [2], 1.85 µg/mL in the assay on Staphylococcus aureus [5] and 1.03 µg/mL with Pseudomonas aeruginosa [6]. For the same compound, the MIC in assay [3] was greater than 128 µg/mL; with Staphylococcus aureus [4], greater than 128 µg/mL; against Escherichia coli it was 2.87 µg/mL (≈ 8.58 µM); with Klebsiella pneumoniae it was greater than 128 µg/mL; with Pseudomonas aeruginosa [8] it was greater than 128 µg/mL; against Staphylococcus aureus [9], 0.51 µg/mL (≈ 1.53 µM). This compound came in with an MIC against Pseudomonas aeruginosa [10] greater than 128 µg/mL.

Values taken from ChEMBL document CHEMBL1133014, “Design, synthesis, and SAR of novel carbapenem antibiotics with high stability to Xanthomonas maltophilia oxyiminocephalosporinase type II” (2000).
